The results in this text go back to ChEMBL document CHEMBL3576785, “Differential Targeting of Human Topoisomerase II Isoforms with Small Molecules” (J Med Chem, 2015).

Experiment [1] addresses DNA topoisomerase 2-alpha (Homo sapiens) (UniProt P11388). In words: Activity of TOP2A in human K562 cells assessed as poisoning activity at 100 uM after 1 hr by TARDIS assay. The format is cell-based. The gist of the method: (§1)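 TARDIS (trapped in agarose DNA immunostaining) in K562 cells, which express both isoforms at similar levels. Cells given 100 µM analogue, DMSO as vehicle control. Drug-stabilised TOP2–DNA complexes detected with isoform-specific immunofluorescence, TOP2A or TOP2B. Fluorescence quantified and normalised to VP-16-treated cells. Single-dose screen, followed by dose–response.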

For experiment [2], the target named is DNA topoisomerase 2-beta (Homo sapiens) (UniProt Q02880). In words: Activity of TOP2B in human K562 cells assessed as poisoning activity at 100 uM after 1 hr by TARDIS assay. The class given is cell-based. The essentials:
as §1

A further experiment relates to K562. In words: Activity of TOP2 in human K562 cells assessed as poisoning activity by measuring phosphorylation of gamma-H2AX at Ser139 at 100 uM after 1 hr by DAPI staining-based epifluorescence microscopic analysis. The format is cell-based. The essentials:
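K562 cells (human leukaemia, similar expression of both TOP2 isoforms) exposed to 100 µM analogue, DMSO as vehicle control. γ-H2AX (phospho-Ser139 H2AX) detected by immunofluorescence microscopy with nuclear counterstain. Signal quantified in γ-H2AX-positive cells and normalised to VP-16-treated cells.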

A short description of experiment [3]: Cytotoxicity against wild type human NALM6 cells assessed as growth inhibition after 5 days by XTT assay. The format is functional, cell-based. The conditions noted are these: NALM-6, 120 h. The gist of the method: (§2)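 Growth inhibition in Nalm-6 wild-type, TOP2A+/- and TOP2B-/- lines. IC50 values are means ±SD of 3 replicate experiments.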
A short description of experiment [4]: Cytotoxicity against human NALM6 cells expressing 50% TOP2A assessed as growth inhibition after 5 days by XTT assay. The format is functional, cell-based. The note with it: NALM-6, 120 h. The essentials:
as §2
For orientation: Formazan colour is commonly taken as a measure of viable cells.

Experiment [5] can be described thus: Cytotoxicity against TOP2B double knockout human NALM6 cells assessed as growth inhibition after 5 days by XTT assay. The note with it: NALM-6, 120 h. The class given is functional, cell-based. The gist of the method: as §2
Experiment [6] deals with NALM-6. In words: Selectivity ratio of IC50 for human NALM6 cells expressing 50% TOP2A to IC50 for wild type human NALM6 cells. The format is functional.
Experiment [7] has as its system NALM-6. In words: Selectivity ratio of IC50 for TOP2B double knockout human NALM6 cells to IC50 for wild type human NALM6 cells. The format is functional.

Structures are written as SMILES. Activity calls are given as the source filed them. The rule behind the calls is not given here.

In general, IC50 refers to the point on the concentration scale where inhibition reaches its midpoint.

Sequence of DNA topoisomerase 2-alpha (Homo sapiens) (P11388 whole entry, canonical isoform): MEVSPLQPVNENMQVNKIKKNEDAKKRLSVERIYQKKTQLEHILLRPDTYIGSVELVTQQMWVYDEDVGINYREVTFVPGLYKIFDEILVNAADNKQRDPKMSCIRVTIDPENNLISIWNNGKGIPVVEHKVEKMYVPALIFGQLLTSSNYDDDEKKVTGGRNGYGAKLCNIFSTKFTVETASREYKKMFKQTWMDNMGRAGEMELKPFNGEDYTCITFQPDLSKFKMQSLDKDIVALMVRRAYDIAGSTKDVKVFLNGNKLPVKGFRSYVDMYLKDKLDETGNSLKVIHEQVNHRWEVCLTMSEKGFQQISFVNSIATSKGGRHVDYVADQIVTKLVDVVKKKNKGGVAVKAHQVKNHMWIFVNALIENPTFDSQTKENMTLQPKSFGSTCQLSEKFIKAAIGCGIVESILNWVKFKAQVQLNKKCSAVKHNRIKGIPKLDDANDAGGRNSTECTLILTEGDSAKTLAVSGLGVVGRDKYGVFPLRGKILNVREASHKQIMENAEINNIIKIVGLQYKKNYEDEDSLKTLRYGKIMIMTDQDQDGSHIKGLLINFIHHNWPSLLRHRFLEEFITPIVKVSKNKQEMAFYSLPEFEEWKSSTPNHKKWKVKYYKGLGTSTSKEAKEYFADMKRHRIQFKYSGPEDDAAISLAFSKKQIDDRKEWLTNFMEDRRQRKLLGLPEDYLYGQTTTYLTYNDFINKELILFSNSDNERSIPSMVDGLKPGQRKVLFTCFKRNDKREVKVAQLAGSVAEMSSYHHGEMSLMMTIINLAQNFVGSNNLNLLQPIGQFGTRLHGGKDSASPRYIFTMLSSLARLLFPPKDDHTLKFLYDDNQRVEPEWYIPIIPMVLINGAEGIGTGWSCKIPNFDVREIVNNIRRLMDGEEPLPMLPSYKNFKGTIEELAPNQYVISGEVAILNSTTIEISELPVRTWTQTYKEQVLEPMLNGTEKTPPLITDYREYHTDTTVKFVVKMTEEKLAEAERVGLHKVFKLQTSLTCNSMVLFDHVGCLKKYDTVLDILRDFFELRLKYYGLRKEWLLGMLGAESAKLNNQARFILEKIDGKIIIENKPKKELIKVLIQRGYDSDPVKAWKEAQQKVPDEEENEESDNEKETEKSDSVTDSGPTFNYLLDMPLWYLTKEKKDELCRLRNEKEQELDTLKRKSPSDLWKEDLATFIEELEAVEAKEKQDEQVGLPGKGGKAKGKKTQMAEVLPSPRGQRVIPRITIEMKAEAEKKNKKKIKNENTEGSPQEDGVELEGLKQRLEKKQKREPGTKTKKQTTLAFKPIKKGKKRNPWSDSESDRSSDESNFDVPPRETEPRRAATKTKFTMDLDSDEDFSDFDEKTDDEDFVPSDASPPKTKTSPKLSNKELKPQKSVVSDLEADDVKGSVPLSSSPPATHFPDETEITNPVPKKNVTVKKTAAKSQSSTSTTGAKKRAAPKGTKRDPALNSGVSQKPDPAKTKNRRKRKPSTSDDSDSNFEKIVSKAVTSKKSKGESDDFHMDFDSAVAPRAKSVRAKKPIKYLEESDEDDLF
Sequence of DNA topoisomerase 2-beta (Homo sapiens) (Q02880 whole entry): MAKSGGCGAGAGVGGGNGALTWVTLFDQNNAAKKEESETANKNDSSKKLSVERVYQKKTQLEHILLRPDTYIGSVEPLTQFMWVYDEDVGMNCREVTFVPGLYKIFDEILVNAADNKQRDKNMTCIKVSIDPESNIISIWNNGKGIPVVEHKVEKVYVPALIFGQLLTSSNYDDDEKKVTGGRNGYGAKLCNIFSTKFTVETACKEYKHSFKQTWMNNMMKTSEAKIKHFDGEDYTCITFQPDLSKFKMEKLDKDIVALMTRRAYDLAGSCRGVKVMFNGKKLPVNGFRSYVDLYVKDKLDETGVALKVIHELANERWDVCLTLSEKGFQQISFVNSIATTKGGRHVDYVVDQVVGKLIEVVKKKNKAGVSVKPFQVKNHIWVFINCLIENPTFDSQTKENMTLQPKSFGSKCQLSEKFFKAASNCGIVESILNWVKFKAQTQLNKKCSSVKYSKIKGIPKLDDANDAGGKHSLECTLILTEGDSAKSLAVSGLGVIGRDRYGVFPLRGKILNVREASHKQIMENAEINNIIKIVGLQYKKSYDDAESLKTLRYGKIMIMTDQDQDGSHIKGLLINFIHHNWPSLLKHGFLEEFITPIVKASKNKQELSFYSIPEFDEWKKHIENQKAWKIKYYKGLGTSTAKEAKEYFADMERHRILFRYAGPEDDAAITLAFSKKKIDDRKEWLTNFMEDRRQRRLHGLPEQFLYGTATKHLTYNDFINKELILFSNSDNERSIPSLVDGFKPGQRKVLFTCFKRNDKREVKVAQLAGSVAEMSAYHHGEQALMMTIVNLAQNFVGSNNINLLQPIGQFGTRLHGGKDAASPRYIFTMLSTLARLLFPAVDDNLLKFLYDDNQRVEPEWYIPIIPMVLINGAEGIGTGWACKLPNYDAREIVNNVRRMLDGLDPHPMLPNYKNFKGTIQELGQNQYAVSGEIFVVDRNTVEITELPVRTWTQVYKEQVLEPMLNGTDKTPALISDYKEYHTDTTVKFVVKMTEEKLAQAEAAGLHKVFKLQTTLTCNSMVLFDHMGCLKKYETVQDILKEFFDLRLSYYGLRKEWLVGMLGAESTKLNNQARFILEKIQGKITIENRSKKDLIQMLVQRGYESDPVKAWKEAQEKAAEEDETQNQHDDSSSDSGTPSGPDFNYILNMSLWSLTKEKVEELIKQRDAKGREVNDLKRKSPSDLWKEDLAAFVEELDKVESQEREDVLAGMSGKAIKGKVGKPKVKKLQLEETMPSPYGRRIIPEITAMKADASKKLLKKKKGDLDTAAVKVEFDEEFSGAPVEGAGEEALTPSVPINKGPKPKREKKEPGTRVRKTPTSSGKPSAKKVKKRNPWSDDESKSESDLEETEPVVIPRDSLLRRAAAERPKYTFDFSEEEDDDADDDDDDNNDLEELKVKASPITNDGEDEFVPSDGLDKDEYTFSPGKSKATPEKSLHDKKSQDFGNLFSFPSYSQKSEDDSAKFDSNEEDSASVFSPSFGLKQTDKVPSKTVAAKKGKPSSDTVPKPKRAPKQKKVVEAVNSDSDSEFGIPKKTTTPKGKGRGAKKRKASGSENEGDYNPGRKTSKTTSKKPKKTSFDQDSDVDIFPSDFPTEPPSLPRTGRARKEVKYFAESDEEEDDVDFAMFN

For the molecule `COc1cc([C@@H]2c3cc4c(cc3[C@@H](O[C@@H]3O[C@@H]5CO[C@@H](C)O[C@H]5[C@H](O)[C@H]3O)[C@H]3COC(=O)[C@H]23)OCO4)cc(OC)c1O` [ETOPOSIDE], the outcome (in experiment [1]; in experiment [2]; in the experiment with K562) was Active. Further, the results for the 50% inhibitory concentration (IC50) in experiment [3], in experiment [4] and in experiment [5] were 134 nM, 234 nM and 182 nM, respectively. For the same molecule, the “Ratio IC50” value in the experiment on NALM-6 [6] turned out to be 1.7; in the experiment on NALM-6 [7], 1.4.
Turning to `COC(=O)CCCCCn1cc(CO[C@@H]2c3cc4c(cc3[C@@H](c3cc(OC)c(O)c(OC)c3)[C@H]3C(=O)OC[C@@H]32)OCO4)nn1`, the result (in experiment [1]; in experiment [2]; in the experiment with K562) was Active. Further, in experiment [3], the 50% inhibitory concentration (IC50) was found to be 3900 nM.
Regarding `COc1cc([C@@H]2c3cc4c(cc3[C@@H](n3cc(CN(C)C)nn3)[C@H]3COC(=O)[C@H]23)OCO4)cc(OC)c1O`, the result (in experiment [1]; in experiment [2]; in the experiment on K562) was Active. Besides, the values for the 50% inhibitory concentration (IC50) in experiment [3], in experiment [4] and in experiment [5] were 620 nM, 850 nM and 1320 nM, respectively. The “Ratio IC50” value is 1.4 in the experiment with NALM-6 [6] and 2.1 in the experiment with NALM-6 [7].
Turning to `COc1cc([C@@H]2c3cc4c(cc3[C@@H](OCc3cn(CCCN(C)C)nn3)[C@H]3COC(=O)[C@H]23)OCO4)cc(OC)c1O`, the result (in experiment [1]; in experiment [2]; with K562) was Active. Besides, the IC50 was found to be 1200 nM in experiment [3], 1900 nM in experiment [4] and 2360 nM in experiment [5]. The “Ratio IC50” value worked out at 1.6 in the experiment with NALM-6 [6] and 2 with NALM-6 [7].
For `COc1cc([C@@H]2c3cc4c(cc3[C@@H](OCc3cn(-c5ccc(O)cc5)nn3)[C@H]3COC(=O)[C@H]23)OCO4)cc(OC)c1O`, the result (in experiment [1]; in experiment [2]; in the experiment with K562) was Active. Moreover, the concentration for half-maximal inhibition (IC50) in experiment [3] stood at 3400 nM; in experiment [4], 3500 nM; in experiment [5] it was 1920 nM. Further, the figures for the “Ratio IC50” value in the experiment on NALM-6 [6] and in the experiment on NALM-6 [7] were 1 and 0.6, respectively.
For the molecule `COc1cc([C@@H]2c3cc4c(cc3[C@@H](OCc3cn(Cc5ccc(C(=O)O)cc5)nn3)[C@H]3COC(=O)[C@H]23)OCO4)cc(OC)c1OC`, in the experiment on K562, the result was Active. In addition, in experiment [3], the IC50 is more than 10000 nM.
